Molecular target: T1, GBA3 (Homo sapiens, UniProt Q9H227)
T1 sequence (Q9H227 1-469): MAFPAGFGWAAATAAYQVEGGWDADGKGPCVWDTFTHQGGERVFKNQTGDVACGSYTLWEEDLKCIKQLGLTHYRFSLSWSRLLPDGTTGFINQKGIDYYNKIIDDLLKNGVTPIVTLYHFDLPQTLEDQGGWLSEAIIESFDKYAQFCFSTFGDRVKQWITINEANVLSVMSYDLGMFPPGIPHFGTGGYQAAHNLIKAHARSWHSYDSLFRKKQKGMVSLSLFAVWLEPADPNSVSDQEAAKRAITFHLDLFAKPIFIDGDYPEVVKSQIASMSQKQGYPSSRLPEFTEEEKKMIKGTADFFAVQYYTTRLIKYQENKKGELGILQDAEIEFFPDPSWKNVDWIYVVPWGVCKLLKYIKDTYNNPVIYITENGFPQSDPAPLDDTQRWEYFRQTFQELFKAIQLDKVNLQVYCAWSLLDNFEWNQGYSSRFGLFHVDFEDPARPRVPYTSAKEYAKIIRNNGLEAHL
Test: GBA3 in vitro assay, homogenates of HEK293T overexpressing GBA3
Format: biochemical
Summary of the method: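 Lysate from HEK293T cells stably overexpressing human GBA3 was pretreated 30 min with 1 mM conduritol β epoxide to block GBA1. Assay in 100 mM Hepes pH 7.0 with 0.1% BSA for 1 h, with 0.05–5 mM 4MU-β-D-glucopyranoside plus inhibitor and no inhibitor preincubation. […] Duplicates; Ki from curve fit.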

Ki: > 1000 µM
SMILES: CCCCN1C[C@H](O)[C@@H](O)[C@H](O)[C@H]1CO [compound 1, N-butyldeoxynojirimycin]
